From ChEMBL document CHEMBL3856288, “Amidate Prodrugs of Deoxythreosyl Nucleoside Phosphonates as Dual Inhibitors of HIV and HBV Replication” (J Med Chem, 2016)

Key:
[1] = Antiviral activity against HIV2 ROD infected in human MT4 cells assessed as protection against virus-induced cytopathic effect after 5 days by MTT assay; type: functional, cell-based, Human immunodeficiency virus type 2 (ISOLATE ROD); conditions: Human immunodeficiency virus 2, MT4, 120 h
[2] = Cytotoxicity against human MT4 cells assessed as decrease in cell viability after 5 days by MTT assay; type: toxicity, cell-based
[3] = system: Human immunodeficiency virus 1; experiment: Antiviral activity against HIV1 3B infected in human MT4 cells assessed as protection against virus-induced cytopathic effect after 5 days by MTT assay; type: functional, cell-based; conditions: Human immunodeficiency virus 1, 3B, MT4, 120 h
Hepatitis B virus [4] = experiment: Antiviral activity against HBV ayw1 infected in human HepG2(2.2.15) cells assessed as reduction in viral replication by measuring extracellular viral DNA copy number after 6 days by real-time qPCR method; type: functional, cell-based; conditions: ayw1, HepG2 2.2.15, 144 h
Method in brief: (§1)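 HepG2 2.2.15 cells (stable line carrying two copies of the HBV ayw1 genome) were seeded at 1.5 × 10^4 cells/well in DMEM with 2% FBS and G418. After 16−24 h, compound was added in triplicate, and medium plus compound was renewed on day 3. On day 6, supernatant was Pronase-treated and extracellular HBV DNA was quantified by TaqMan qPCR against an HBV DNA standard curve to give EC50/EC90. Cell viability was read by MTS uptake to give CC50.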

[5] = Cytotoxicity against human HepG2(2.2.15) cells assessed as reduction in cell viability by MTS assay; type: toxicity, cell-based; method in brief: as §1
[6] = Drug level in pH 8 phosphate buffer treated with 1'alpha-(Adenin-9-yl)-2'-deoxy-3'-O-{[N-(diisoamyl-L-aspartate)](phenoxy)methylphosphonoamidate}-L-threose at 2 mg measured every 30 mins for 14 hrs by RP-HPLC/mass spectra analysis
[7] = system: Human immunodeficiency virus 1; experiment: Antiviral activity against HIV1 3B infected in human MT2 cells assessed as protection against virus-induced cytopathic effect after 5 days by XTT assay; type: functional, cell-based; conditions: Human immunodeficiency virus 1, 3B, MT2, 120 h
[8] = Selectivity ratio of CC50 for human HepG2(2.2.15) cells to EC50 for reduction in HBV ayw1 extracellular DNA copy number; conditions: read-out: Ratio CC50/EC50
Method in brief: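 HepG2 2.2.15 cells (two HBV ayw1 genome copies), 1.5 × 10^4 cells/well in DMEM with 2% FBS and G418; compound dosed in triplicate and medium renewed on day 3. On day 6, Pronase-treated supernatant HBV DNA measured by TaqMan qPCR against a standard curve, giving EC50. MTS uptake gave CC50, and the ratio was calculated from these.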

[9] = Half life in human liver microsomes at 0.1 uM in presence of NADPH-regenerating system by HPLC MS/MS method; type: ADME
Method in brief: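 Pooled liver microsomes preincubated 10 min at 37 °C with NADPH-regenerating system (1 mM NADP, 5 mM G6P, 1 U/mL G6PDHase) in phosphate buffer pH 7.4, 3 mM MgCl2, 1 mM EDTA; compound added at 0.1 μM final; samples at 0, 15, 30, 45, 60 min quenched in acetonitrile/methanol, analysed by HPLC MS/MS.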

[10] = Selectivity index, ratio of CC50 for human MT4 cells to EC50 for HIV1 3B infected in human MT4 cells; type: toxicity, cell-based; conditions: read-out: Ratio CC50/EC50
[11] = Half life in human liver S9 fraction at 100 uM by HPLC-UV method; type: ADME, subcellular
Method in brief: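 Incubation started by adding human liver S9 fraction (4 mg/mL) at 37 °C; aliquots at 0, 10, 20, 30, 60 min quenched in acetonitrile, centrifuged, supernatant analysed by C18 HPLC with UV at 260 nm; parent peak area versus time 0 gave percent remaining and half-life.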

[12] = Selectivity index, ratio of CC50 for human MT4 cells to EC50 for HIV2 ROD infected in human MT4 cells; type: toxicity, cell-based; conditions: read-out: Ratio CC50/EC50
Hepatitis B virus [13] = experiment: Antiviral activity against HBV ayw1 infected in human HepG2(2.2.15) cells assessed as reduction in viral replication by measuring intracellular viral DNA copy number after 6 days by real-time qPCR method; type: functional, cell-based; conditions: ayw1, HepG2 2.2.15, 144 h
Method in brief: (§2)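 The protocol was the same as the primary HepG2 2.2.15 assay (triplicate dosing, medium plus compound renewed on day 3, 6-day course). At the end, total intracellular DNA was isolated from the cells and HBV DNA copy number was measured by TaqMan qPCR to give EC50/EC90. CC50 came from MTS viability, and SI was taken as CC50/EC50.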

[14] = Selectivity ratio of CC50 for human HepG2(2.2.15) cells to EC50 for reduction in HBV ayw1 intracellular DNA copy number; type: ADME, cell-based; conditions: read-out: Ratio CC50/EC50; method in brief: as §2
[15] = Drug level in acetone-d6/pH 7.6 Trizma buffer treated with 1'alpha-(Adenin-9-yl)-2'-deoxy-3'-O-{[N-(diisoamyl-L-aspartate)](phenoxy)methylphosphonoamidate}-L-threose assessed as baker's yeast carboxypeptidase Y-mediated compound formation at 1 mg after 3 hrs by RP-HPLC/mass spectra analysis; type: ADME; conditions: saccharomyces cerevisiae, in vitro, pH 7.6, 3 h

| Structure (SMILES) | EC50 [1] [µM] | CC50 at 120 h [2] [µM] | EC50 [3] [µM] | EC50 (Hepatitis B virus [4]) [µM] | EC90 (Hepatitis B virus [4]) [µM] | CC50 [5] [µM] | Drug metabolism [6] | EC50 [7] [µM] | selectivity ratio [8] | half-life at 0.1 µM [9] [min] | selectivity ratio [10] | half-life at 100 µM [11] [min] | selectivity ratio [12] | EC50 (Hepatitis B virus [13]) [µM] | EC90 (Hepatitis B virus [13]) [µM] | selectivity ratio [14] | Drug metabolism [15] |
| --- | --- | --- | --- | --- | --- | --- | --- | --- | --- | --- | --- | --- | --- | --- | --- | --- | --- |
| CC(C)OC(=O)[C@H](C)NP(=O)(CO[C@H]1CO[C@@H](n2cnc3c(=O)[nH]c(N)nc32)C1)Oc1ccccc1 (stereo partly drawn) | > 112 | ≥ 112 | > 112 | > 100 | > 100 | > 100 |  |  |  |  |  |  |  |  |  |  |  |
| CC(C)CCOC(=O)C[C@H](NP(=O)(O)CO[C@H]1CO[C@@H](n2cnc3c(N)ncnc32)C1)C(=O)OCCC(C)C |  |  |  |  |  |  | Metabolite detected |  |  |  |  |  |  |  |  |  |  |
| CC(C)OC(=O)[C@H](C)NP(=O)(CO[C@H]1CO[C@@H](n2ccc(N)nc2=O)C1)N[C@@H](C)C(=O)OC(C)C | > 193 | ≥ 193 | > 193 | > 100 | > 100 | > 100 |  |  |  |  |  |  |  |  |  |  |  |
| C[C@H](Cn1cnc2c(N)ncnc21)OCP(=O)(O)O [TENOFOVIR ANHYDROUS] |  |  |  |  |  |  |  | 5 |  |  |  |  |  |  |  |  |  |
| CC(C)OC(=O)[C@H](C)NP(=O)(CO[C@H]1CO[C@@H](n2cnc3c(N)ncnc32)C1)Oc1ccccc1 (stereo partly drawn) | 0.0535 | 61.8 | 0.103 | 0.03 | > 10 | > 10 |  |  | > 333 | > 60 | 597 | > 60 | 1150 |  |  |  |  |
| Nc1ccn([C@@H]2CS[C@H](CO)O2)c(=O)n1 [LAMIVUDINE] |  | > 87.2 |  | 0.01 | > 2 | > 2 |  |  | > 200 |  | > 39 |  | > 10 | < 0.01 | > 2 | > 254 |  |
| Cc1cn([C@H]2C[C@@H](OCP(=O)(O)O)CO2)c(=O)[nH]c1=O | 23.6 | 297 | 27.1 | 40.2 |  | > 100 |  |  | > 2.49 |  | 11 |  | 13 |  |  |  |  |
| CC(C)OC(=O)[C@H](C)NP(=O)(CO[C@H]1CO[C@@H](n2cnc3c(=O)[nH]c(N)nc32)C1)N[C@@H](C)C(=O)OC(C)C | > 97.6 | ≥ 97.6 | > 97.6 | > 100 | > 100 | > 100 |  |  |  |  |  |  |  |  |  |  |  |
| Nc1ncnc2c1ncn2[C@@H]1OC[C@H](OCP(=O)(O)O)[C@H]1F | ≥ 214 | 262 | ≥ 222 | 79.6 | > 100 | > 100 |  |  |  |  |  |  |  |  |  |  |  |
| CC(C)OC(=O)[C@H](C)NP(=O)(CO[C@H]1CO[C@@H](n2ccc(N)nc2=O)C1)Oc1ccccc1 (stereo partly drawn) | > 160 | > 160 | > 160 | 47.9 |  | > 100 |  |  | > 2 |  |  |  |  |  |  |  |  |
| CC(C)CCOC(=O)C[C@H](NP(=O)(O)CO[C@H]1CO[C@@H](n2cnc3c(N)ncnc32)C1)C(=O)O |  |  |  |  |  |  |  |  |  |  |  |  |  |  |  |  | Metabolite_Detected |
| Nc1ncnc2c1ncn2[C@H]1C[C@@H](OCP(=O)(O)O)CO1 | 5.23 | ≥ 315 | 4.69 | 0.5 |  | > 100 |  |  | > 200 |  | ≥ 67 |  | ≥ 60 |  |  |  |  |
| Cc1cn([C@H]2C[C@@H](OCP(=O)(N[C@@H](C)C(=O)OC(C)C)Oc3ccccc3)CO2)c(=O)[nH]c1=O (stereo partly drawn) | 0.424 | 127 | 0.565 | 0.26 | > 10 | > 100 |  |  | > 38 |  | 223 |  | 295 |  |  |  |  |
| Nc1ccn([C@H]2C[C@@H](OCP(=O)(O)O)CO2)c(=O)n1 | > 343 | > 343 | > 343 | > 100 | > 100 | > 100 |  |  |  |  |  |  |  |  |  |  |  |
| Nc1nc2c(ncn2[C@H]2C[C@@H](OCP(=O)(O)O)CO2)c(=O)[nH]1 | > 302 | > 302 | > 302 | > 100 | > 100 | > 100 |  |  |  |  |  |  |  |  |  |  |  |
| CCCOC(=O)[C@H](Cc1ccccc1)NP(=O)(CO[C@H]1CO[C@@H](n2cc(C)c(=O)[nH]c2=O)C1)N[C@@H](Cc1ccccc1)C(=O)OCCC | 0.0204 | 56.6 | 0.0292 | 0.28 | > 10 | > 10 |  |  | > 36 |  | 1970 |  | 2780 |  |  |  |  |
| Cc1cn([C@H]2C[C@@H](OCP(=O)(N[C@@H](CC(=O)OCCC(C)C)C(=O)OCCC(C)C)Oc3ccccc3)CO2)c(=O)[nH]c1=O (stereo partly drawn) | 0.011 | 42.2 | 0.0173 | 0.25 | > 100 | 34 |  |  | 136 |  | 2350 |  | 3860 |  |  |  |  |
| CCCOC(=O)[C@H](Cc1ccccc1)NP(=O)(CO[C@H]1CO[C@@H](n2cnc3c(=O)[nH]c(N)nc32)C1)N[C@@H](Cc1ccccc1)C(=O)OCCC | > 62 | > 62 | > 62 | > 100 |  | > 100 |  |  |  |  |  |  |  |  |  |  |  |
| CCCOC(=O)[C@H](Cc1ccccc1)NP(=O)(CO[C@H]1CO[C@@H](n2cnc3c(N)ncnc32)C1)N[C@@H](Cc1ccccc1)C(=O)OCCC | 0.002 | 1.12 | 0.0033 | 0.01 | 4.2 | > 10 |  |  | > 1000 | 7 | 347 | < 10 | 570 | 0.03 | 6.37 | > 3330 |  |
